Measurements: publication PMC9621298 (Journal of Enzyme Inhibition and Medicinal Chemistry, 2022)
Entries after “also recorded” stand apart in the source; their conditions may differ. Blank lines part the entries; values can stand above or below the compound they belong to.

How the values were obtained:
[1] = target: T1, Siah1 (Homo sapiens, UniProt Q8IUQ4); experiment: In vitro pull-down assay with biotin-attached E3 ligase ligands; details: tested as biotin-attached 5 and 6; no binding to AIMP2-DX2
T1 sequence (Q8IUQ4 1-282): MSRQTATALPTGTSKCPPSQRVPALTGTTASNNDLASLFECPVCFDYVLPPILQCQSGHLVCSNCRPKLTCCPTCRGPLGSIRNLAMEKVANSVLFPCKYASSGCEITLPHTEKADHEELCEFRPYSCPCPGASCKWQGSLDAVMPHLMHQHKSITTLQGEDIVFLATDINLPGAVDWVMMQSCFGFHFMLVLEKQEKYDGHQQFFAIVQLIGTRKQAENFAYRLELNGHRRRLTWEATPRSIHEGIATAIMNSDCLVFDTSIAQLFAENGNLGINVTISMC

[2] = target: T1, Siah1; experiment: Surface plasmon resonance; format: binding; details: details are not reported
[3] = target: T2, AIMP2-DX2 (Homo sapiens, UniProt Q13155); experiment: Screening: luminescence of luciferase-tagged AIMP2-DX2 in A549 cells; format: cell-based; details: 4 µM, 24 h
T2 sequence (Q13155 1-251 isoform Q13155-2): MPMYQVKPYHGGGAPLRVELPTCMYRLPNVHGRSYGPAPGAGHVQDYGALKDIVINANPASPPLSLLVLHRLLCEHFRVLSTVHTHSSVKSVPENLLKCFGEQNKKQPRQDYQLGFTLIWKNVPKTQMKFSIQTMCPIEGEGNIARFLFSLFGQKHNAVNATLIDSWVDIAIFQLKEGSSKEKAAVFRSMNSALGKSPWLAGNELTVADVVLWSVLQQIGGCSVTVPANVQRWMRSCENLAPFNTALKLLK

[4] = target: T3, binding of Siah1 to AIMP2-DX2 (Homo sapiens, UniProt Q13155+Q8IUQ4); experiment: Immunoprecipitation assay: cellular binding of AIMP2-DX2 and Siah1; format: cell-based; details: Figure 5(A)
T3 sequence (Q13155 1-251 isoform Q13155-2): T2 sequence (Q13155 1-251 isoform Q13155-2)
T3 sequence (Q8IUQ4 1-282): T1 sequence (Q8IUQ4 1-282)

[5] = target: T4, AIMP2 (Homo sapiens, UniProt Q13155); experiment: Western blotting of AIMP2 level; format: cell-based; details: selectivity versus AIMP2-DX2
T4 sequence (Q13155 1-320): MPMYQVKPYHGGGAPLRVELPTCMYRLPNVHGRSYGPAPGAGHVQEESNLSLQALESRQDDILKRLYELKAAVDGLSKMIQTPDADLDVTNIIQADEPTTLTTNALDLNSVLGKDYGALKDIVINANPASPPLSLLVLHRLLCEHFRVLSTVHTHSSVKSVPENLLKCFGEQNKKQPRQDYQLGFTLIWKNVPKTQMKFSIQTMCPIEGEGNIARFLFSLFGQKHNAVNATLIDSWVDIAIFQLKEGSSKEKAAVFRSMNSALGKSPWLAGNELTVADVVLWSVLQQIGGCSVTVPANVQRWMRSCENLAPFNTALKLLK

[6] = test system: Siah1-knockdowned cells; experiment: MTT cell viability assay with Siah1 knockdown by si-RNA; format: cell-based; details: Figure 7(A)
Method in brief: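 Cells were knocked down for Siah1 with specific si-RNA and then treated with test compound. Viability was read by MTT: 96 h in serum-free medium, MTT for 1.5 h at 37 °C, formazan in DMSO, absorbance at 560 nm. Siah1 and AIMP2-DX2 protein levels were checked by immunoblotting. Three independent repeats.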

[7] = target: T2, AIMP2-DX2; experiment: Ubiquitination assay in 293 T cells expressing strep-tagged AIMP2-DX2; format: cell-based; details: 293 T cells expressing strep-AIMP2-DX2, with MG132
Method in brief: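 293 T cells were grown in DMEM with 10% FBS at 37 °C in 5% CO2 and expressed strep-tagged AIMP2-DX2 from the pEXPR-IBA5 vector. AIMP2-DX2 was pulled down on strep-tactin, run on SDS-PAGE and immunoblotted, including with anti-ubiquitin.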

[8] = target: T2, AIMP2-DX2; experiment: Western blotting of AIMP2-DX2 protein level; format: cell-based; details: Figure 6(A)
[9] = target: T5, binding of Siah1 and AIMP2-DX2 (Homo sapiens, UniProt Q13155+Q8IUQ4); experiment: In vitro pull-down assay: binding of Siah1 and AIMP2-DX2; details: Figure 5(B)
T5 sequence (Q13155 1-251 isoform Q13155-2): T2 sequence (Q13155 1-251 isoform Q13155-2)
T5 sequence (Q8IUQ4 1-282): T1 sequence (Q8IUQ4 1-282)
Method in brief: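 Direct binding of the two proteins was tested in vitro by GST pull-down with test compound present. An empty-vector control was included. GST proteins were detected by Coomassie staining.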

Structure (SMILES): Nc1cccc2c1C(=O)N(C1CCC(=O)NC1=O)C2=O (centres unmarked) [Compound 4, pomalidomide]
binding to Siah1 (in vitro pull-down) [1]: specifically bind to Siah1 | binding affinity with Siah1 (SPR) [2]: most favourable; also recorded: some degree of binding affinity

Structure (SMILES): O=C1CCC(N2C(=O)c3cccc(OCCOCCOCCOCCOCCOCc4cn(Cc5ccc(S(=O)(=O)N[C@@H](Cc6c[nH]c7ccccc67)C(=O)Nc6ccc(N7CCOCC7)cc6)cc5)nn4)c3C2=O)C(=O)N1 (stereo partly drawn) [Compound 16, (2S)-2-((4-((4–(16-((2–(2,6-dioxopiperidin-3-yl)-1,3-Dioxoisoindolin-4-yl)oxy)-2,5,8,11,14-pentaoxahexadecyl)-1H-1,2,3-triazol-1-yl)methyl)phenyl)sulfonamido)-3-(1H-indol-3-yl)-N-(4-morpholinophenyl)propanamide]
inhibitory activity on AIMP2-DX2 (in words) [3]: very poor inhibitory activities

Structure (SMILES): O=C1CCC(N2C(=O)c3cccc(NC(=O)CCOCCOCCOCCOCCOCCOCc4cn(Cc5ccc(S(=O)(=O)N[C@@H](Cc6c[nH]c7ccccc67)C(=O)Nc6ccc(N7CCOCC7)cc6)cc5)nn4)c3C2=O)C(=O)N1 (stereo partly drawn) [Compound 23, 1–(1-(4-(N-((S)-3-(1H-Indol-3-yl)-1-((4-morpholinophenyl)amino)-1-oxopropan-2-yl)sulfamoyl)benzyl)-1H-1,2,3-triazol-4-yl)-N-(2–(2,6-dioxopiperidin-3-yl)-1,3-dioxoisoindolin-4-yl)-2,5,8,11,14,17-hexaoxaicosan-20-amide]
inhibitory activity on AIMP2-DX2 (in words) [3]: very poor inhibitory activities

More lines, main results first:

inhibitory activity on AIMP2-DX2 (in words) [3]: very poor inhibitory activities
Structure (SMILES): O=C1CCC(N2C(=O)c3cccc(NC(=O)CCOCCOCCOCCOCc4cn(Cc5ccc(S(=O)(=O)N[C@@H](Cc6c[nH]c7ccccc67)C(=O)Nc6ccc(N7CCOCC7)cc6)cc5)nn4)c3C2=O)C(=O)N1 (stereo partly drawn) [Compound 21, 1–(1-(4-(N-((S)-3-(1H-Indol-3-yl)-1-((4-morpholinophenyl)amino)-1-oxopropan-2-yl)sulfamoyl)benzyl)-1H-1,2,3-triazol-4-yl)-N-(2–(2,6-dioxopiperidin-3-yl)-1,3-dioxoisoindolin-4-yl)-2,5,8,11-tetraoxatetradecan-14-amide]

inhibitory activity on AIMP2-DX2 (in words) [3]: very poor inhibitory activities
Structure (SMILES): O=C1CCC(N2C(=O)c3cccc(NC(=O)CCOCCOCCOCCOCCOCc4cn(Cc5ccc(S(=O)(=O)N[C@@H](Cc6c[nH]c7ccccc67)C(=O)Nc6ccc(N7CCOCC7)cc6)cc5)nn4)c3C2=O)C(=O)N1 (stereo partly drawn) [Compound 22, 1–(1-(4-(N-((S)-3-(1H-Indol-3-yl)-1-((4-morpholinophenyl)amino)-1-oxopropan-2-yl)sulfamoyl)benzyl)-1H-1,2,3-triazol-4-yl)-N-(2–(2,6-dioxopiperidin-3-yl)-1,3-dioxoisoindolin-4-yl)-2,5,8,11,14-pentaoxaheptadecan-17-amide]

inhibitory activity on AIMP2-DX2 (in words) [3]: very poor inhibitory activities
Structure (SMILES): O=C1CCC(N2C(=O)c3cccc(NC(=O)COCCOCCOCCOCCOCCNC(=O)c4ccc(S(=O)(=O)N[C@@H](Cc5c[nH]c6ccccc56)C(=O)Nc5ccc(N6CCOCC6)cc5)cc4)c3C2=O)C(=O)N1 (stereo partly drawn) [Compound 31, 4-(N-((S)-3-(1H-Indol-3-yl)-1-((4-morpholinophenyl)amino)-1-oxopropan-2-yl)sulfamoyl)-N-(17-((2–(2,6-dioxopiperidin-3-yl)-1,3-dioxoisoindolin-4-yl)amino)-17-oxo-3,6,9,12,15-pentaoxaheptadecyl)benzamide]

effect on AIMP2 [5]: without any effect on AIMP2 | ubiquitination of AIMP2-DX2 [7]: induced | level of AIMP2-DX2 protein [8]: specifically decreased | binding of Siah1 and AIMP2-DX2 (in vitro pull-down) [9]: direct effect on binding of two proteins
Structure (SMILES): Cc1ccc(S(=O)(=O)N[C@@H](Cc2c[nH]c3ccccc23)C(=O)Nc2ccc(N3CCN(C(=O)CCOCCNc4cccc5c4C(=O)N(C4CCC(=O)NC4=O)C5=O)CC3)cc2)cc1 (stereo partly drawn) [Compound 45, (2S)-N-(4–(4-(3–(2-((2–(2,6-Dioxopiperidin-3-yl)-1,3-dioxoisoindolin-4-yl)amino)ethoxy)propanoyl)piperazin-1-yl)phenyl)-3-(1H-indol-3-yl)-2-((4-methylphenyl)sulfonamido)propanamide]
endogenous binding of Siah1 to AIMP2-DX2 (immunoprecipitation) [4]: enhances the endogenous binding of Siah1 to AIMP2-DX2 in a dose-dependent manner | cell viability ([6]; Siah1 knocked down using specific si-RNA): no significant difference in cell viability | cell viability ([6]; Siah1 not knocked down): efficiently reduced cell viability
